Measurements taken from ChEMBL document CHEMBL1155551, “First synthesis and antiprotozoal activities of divinyl sulfone-modified carbohydrates” (Bioorg Med Chem Lett, 2010).

What was measured:
[1] = system: Entamoeba invadens; assay: Antiprotozoal activity against Entamoeba invadens after 24 hrs by trypan blue assay; format: functional, organism-based
Method in brief: (§1)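 Trophozoites kept in TYIS-33 medium, E. histolytica at 37 °C and E. invadens at 25 °C. About 5 × 10⁵ cells/mL exposed to compounds (10 mM stocks in DMSO) for 24 h, with DMSO as negative and metronidazole as positive control. Cells washed in PBS; live cells counted by hemocytometer with trypan blue. IC50 fitted from at least three experiments, each in triplicate.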

[2] = system: Entamoeba histolytica; assay: Antiprotozoal activity against Entamoeba histolytica after 24 hrs by trypan blue assay; format: functional, organism-based; method in brief: as §1
[3] = system: MCF7; assay: Cytotoxicity against human MCF7 after 36 hrs by MTT assay; format: cell-based; conditions: mcf7, 48 h, in the assay text read “48 hrs” for “36 hrs”
Method in brief: (§2)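 MCF7 or AH927 cells seeded at 2 × 10³ per well under 5% CO2, 37 °C. After 36 h, compound added at concentrations ranging from 0 to 100, with untreated wells as control. Viability read by MTT after 48 h of treatment.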

[4] = Cytotoxicity against cat AH927 after 36 hrs by MTT assay; conditions: Felis catus, 48 h, in the assay text read “48 hrs” for “36 hrs”; method in brief: as §2

Structure (SMILES)	IC50 [1]	IC50 [2]	Activity [3]	Activity [4]
C=CS(=O)(=O)C1=C[C@@H](OC)O[C@@H]1COCc1ccccc1	30.1 µM	24.4 µM	–	–
C=CS(=O)(=O)C1=C[C@@H](OC)O[C@@H]1COC(c1ccccc1)(c1ccccc1)c1ccccc1	25 µM	37.9 µM	–	–
Cc1ncc([N+](=O)[O-])n1CCO [METRONIDAZOLE]	3 µM	2.5 µM	–	–
C=CS(=O)(=O)C1=C[C@H](OC)O[C@@H]1COC(c1ccccc1)(c1ccccc1)c1ccccc1	17 µM	32.9 µM	–	–
C=CS(=O)(=O)C1=C[C@H](OC)O[C@@H]1COCc1ccccc1	9.3 µM	19.5 µM	Non-toxic	Non-toxic
